Series [1] in a line: Clearance in Wistar rat at 1 mg/kg, iv by LC-MS/MS analysis. In kind it is ADME, organism-based. The note with it: in vivo. Summed up:
(§1)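 Wistar rats given a single 1 mg/kg iv dose. Plasma concentration–time profiles were plotted as mean ± SEM and sampled through 24 h postdose. Values were taken from the iv profile.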

The target of a further series is Histone deacetylase 8 (Homo sapiens, UniProt Q9BY41). The series can be described thus: Inhibition of C-terminal His tagged human recombinant HDAC8 (1 to 377 residues) expressed in Baculovirus infected insect cells in presence of ATP. An outline of the steps: (§2)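 HDAC enzyme inhibition was run by a contract laboratory.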
For series [2], the target named is T1, Protein deacetylase HDAC6 (Homo sapiens, UniProt Q9UBN7).
T1 sequence (Q9UBN7 whole entry): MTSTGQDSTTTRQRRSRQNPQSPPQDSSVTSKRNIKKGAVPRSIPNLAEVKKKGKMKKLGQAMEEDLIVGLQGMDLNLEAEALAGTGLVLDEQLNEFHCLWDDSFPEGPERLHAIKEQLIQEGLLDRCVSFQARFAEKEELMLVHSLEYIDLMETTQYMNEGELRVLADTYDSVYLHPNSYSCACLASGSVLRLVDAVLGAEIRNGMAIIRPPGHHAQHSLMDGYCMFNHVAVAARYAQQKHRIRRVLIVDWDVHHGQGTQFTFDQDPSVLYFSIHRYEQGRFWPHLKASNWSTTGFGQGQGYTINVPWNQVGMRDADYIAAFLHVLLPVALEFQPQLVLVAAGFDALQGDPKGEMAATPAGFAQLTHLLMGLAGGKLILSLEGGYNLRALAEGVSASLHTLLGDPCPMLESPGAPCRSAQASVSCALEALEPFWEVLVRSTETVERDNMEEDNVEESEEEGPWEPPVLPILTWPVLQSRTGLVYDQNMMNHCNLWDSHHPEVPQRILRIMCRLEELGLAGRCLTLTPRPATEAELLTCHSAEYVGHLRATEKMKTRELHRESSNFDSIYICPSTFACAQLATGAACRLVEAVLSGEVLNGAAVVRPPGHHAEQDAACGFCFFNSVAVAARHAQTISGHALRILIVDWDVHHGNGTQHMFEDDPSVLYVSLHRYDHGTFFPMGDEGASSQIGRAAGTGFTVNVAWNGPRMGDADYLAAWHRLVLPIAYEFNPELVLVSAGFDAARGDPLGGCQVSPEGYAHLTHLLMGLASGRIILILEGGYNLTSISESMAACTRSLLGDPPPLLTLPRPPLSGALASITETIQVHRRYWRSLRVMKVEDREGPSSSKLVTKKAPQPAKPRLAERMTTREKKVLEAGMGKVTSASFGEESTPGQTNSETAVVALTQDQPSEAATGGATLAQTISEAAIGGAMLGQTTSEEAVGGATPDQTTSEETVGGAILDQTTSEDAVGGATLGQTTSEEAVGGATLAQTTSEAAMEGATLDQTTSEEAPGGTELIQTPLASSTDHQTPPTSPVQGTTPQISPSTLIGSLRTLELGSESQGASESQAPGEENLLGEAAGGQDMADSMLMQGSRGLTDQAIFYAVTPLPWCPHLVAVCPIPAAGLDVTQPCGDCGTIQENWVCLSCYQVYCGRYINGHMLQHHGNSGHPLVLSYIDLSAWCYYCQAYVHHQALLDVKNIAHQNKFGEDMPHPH
The series can be described thus: Inhibition of N-terminal GST tagged human HDAC6 (1 to 1215 residues) expressed in baculovirus infected insect cells using RHKKAc as substrate in presence of ATP.

Series [3] deals with T2, Tyrosine-protein kinase JAK2 (Homo sapiens, UniProt O60674). The series can be described thus: Binding affinity to N-terminal His tagged human recombinant JAK2 (1014 to 1132 residues) expressed in Escherichia coli after 60 to 90 mins by LC/MS analysis. The note with it: read-out: Kd(app).
The target in series [4] is Receptor-type tyrosine-protein kinase FLT3 (Homo sapiens) (UniProt P36888). Nature of the series: Inhibition of human FLT3 using EAIYAAPFAKKK as substrate at 1 uM in presence of [gamma-33P]-ATP relative to control. Summed up:
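Kinase inhibition was tested by radiometric "Hotspot" profiling at a contract laboratory with 10 μM ATP.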

Series [5] addresses T2, Tyrosine-protein kinase JAK2. The series can be described thus: Inhibition of wild type human JAK2 (A829 to G1132 residues) expressed in mammalian cells assessed as residual activity at 1 uM by KINOMEscan assay relative to control. In kind it is cell-based.
Series [6] has as its target Non-receptor tyrosine-protein kinase TYK2 (Homo sapiens, UniProt P29597). The series can be described thus: Inhibition of wild type human TYK2 (V877 to C1187 residues) expressed in mammalian cells assessed as residual activity at 1 uM by KINOMEscan assay relative to control. In kind it is cell-based.
The target of series [7] is NUAK family SNF1-like kinase 2 (Homo sapiens) (UniProt Q9H093). The series can be described thus: Inhibition of wild type human SNARK (P22 to A333 residues) expressed in mammalian cells assessed as residual activity at 1 uM by KINOMEscan assay relative to control. In kind it is cell-based.
Series [8] has as its target Histone deacetylase 4 (Homo sapiens) (UniProt P56524). The series can be described thus: Inhibition of N-terminal GST tagged/C-terminal His tagged human recombinant HDAC4 (627 to 1084 residues) expressed in Baculovirus infected insect cells in presence of ATP. The note with it: concentration not given here. Summed up:
as §2

In series [9] the target is Polyamine deacetylase HDAC10 (Homo sapiens, UniProt Q969S8). Nature of the series: Inhibition of human HDAC10 using fluorogenic peptide from p53 residues 379 to 382 as substrate in presence of ATP. An outline of the steps:
as §2

In a further series the test system is MDA-MB-231. Nature of the series: cells. In kind it is functional, cell-based. The note with it: Homo sapiens, MDA-MB-231, 72 h.
A further series deals with Jurkat. The series can be described thus: cells. In kind it is functional, cell-based. The note with it: Homo sapiens.
The subject of series [10] is KMS-12-BM. The series can be described thus: cells. The note with it: Homo sapiens, 48 h. In kind it is functional, cell-based.
For a further series, the system named is KG-1. The series can be described thus: cells. In kind it is functional, cell-based. The note with it: Homo sapiens, KG-1, 48 h.
In the next series the test system is MV4-11. Nature of the series: cells. In kind it is functional, cell-based. The note with it: Homo sapiens, MV4-11, 48 h.
The nature of another series: cells. In kind it is functional, cell-based. The note with it: Homo sapiens, NKYS, 48 h.
Series [11] can be described thus: AUC (0 to infinity) in Wistar rat at 1 mg/kg, iv by LC-MS/MS analysis. In kind it is ADME, organism-based. The note with it: in vivo. Further details: dose 1 mg/kg, time infinity, route intravenous. Summed up:
as §1

Series [12] is described as follows: Tmax in Wistar rat at 5 mg/kg, po administered via gavage by LC-MS/MS analysis. In kind it is ADME, organism-based. The note with it: in vivo. An outline of the steps:
(§3)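 Wistar rats given a single 5 mg/kg oral dose. Plasma concentration–time profiles were plotted as mean ± SEM and sampled through 24 h postdose.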

Series [13] in a line: Oral bioavailability in Wistar rat at 5 mg/kg administered via gavage by LC-MS/MS analysis. The note with it: in vivo. In kind it is ADME, organism-based. Summed up:
as §3

Series [14] relates to KMS-12-BM. The series can be described thus: Induction of apoptosis in human KMS-12-BM cells assessed as increase in cleaved PARP level at 1 to 6 uM after 24 hrs by immunoblotting analysis. In kind it is functional, cell-based. Summed up:
(§4)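 KMS-12-BM and MOLM-14 cells were treated for 24 h and then lysed. Cleaved PARP was detected by immunoblotting.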

Another series has as its system MOLM-14. Nature of the series: Induction of apoptosis in human MOLM14 cells assessed as increase in cleaved PARP level at 1 to 6 uM after 24 hrs by immunoblotting analysis. In kind it is functional, cell-based. Summed up:
as §4

T2 sequence (O60674 whole entry, the tested form may be a part): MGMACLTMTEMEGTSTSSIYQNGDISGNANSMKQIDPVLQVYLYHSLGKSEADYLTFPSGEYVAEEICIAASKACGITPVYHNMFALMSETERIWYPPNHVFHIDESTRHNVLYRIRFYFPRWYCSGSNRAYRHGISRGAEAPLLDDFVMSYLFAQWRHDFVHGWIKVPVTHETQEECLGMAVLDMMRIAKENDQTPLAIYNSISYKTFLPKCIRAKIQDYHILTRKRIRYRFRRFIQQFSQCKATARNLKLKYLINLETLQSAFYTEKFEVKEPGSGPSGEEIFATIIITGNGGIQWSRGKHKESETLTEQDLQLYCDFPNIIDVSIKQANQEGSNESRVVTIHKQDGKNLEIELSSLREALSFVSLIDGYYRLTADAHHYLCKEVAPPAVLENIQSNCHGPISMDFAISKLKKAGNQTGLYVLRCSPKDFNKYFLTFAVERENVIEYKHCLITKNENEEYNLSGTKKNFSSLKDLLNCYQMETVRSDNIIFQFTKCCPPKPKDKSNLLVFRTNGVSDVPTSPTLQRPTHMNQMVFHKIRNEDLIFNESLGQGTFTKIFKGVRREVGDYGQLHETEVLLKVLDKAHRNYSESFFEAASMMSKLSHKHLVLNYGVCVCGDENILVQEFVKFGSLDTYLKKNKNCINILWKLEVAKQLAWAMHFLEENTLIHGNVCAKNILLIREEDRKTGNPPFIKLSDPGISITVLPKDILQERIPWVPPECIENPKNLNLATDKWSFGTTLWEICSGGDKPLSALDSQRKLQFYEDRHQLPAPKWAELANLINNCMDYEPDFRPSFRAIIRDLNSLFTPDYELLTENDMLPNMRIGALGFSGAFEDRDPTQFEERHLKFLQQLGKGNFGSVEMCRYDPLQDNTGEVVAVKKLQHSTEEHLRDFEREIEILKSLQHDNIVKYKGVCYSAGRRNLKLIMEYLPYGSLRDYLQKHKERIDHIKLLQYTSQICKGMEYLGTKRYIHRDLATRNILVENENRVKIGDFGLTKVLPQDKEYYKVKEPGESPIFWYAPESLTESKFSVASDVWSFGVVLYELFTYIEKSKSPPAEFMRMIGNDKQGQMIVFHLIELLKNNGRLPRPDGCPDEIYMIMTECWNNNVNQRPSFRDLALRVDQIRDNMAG
Sequence of NUAK family SNF1-like kinase 2 (Homo sapiens) (Q9H093 whole entry, the tested form may be a part): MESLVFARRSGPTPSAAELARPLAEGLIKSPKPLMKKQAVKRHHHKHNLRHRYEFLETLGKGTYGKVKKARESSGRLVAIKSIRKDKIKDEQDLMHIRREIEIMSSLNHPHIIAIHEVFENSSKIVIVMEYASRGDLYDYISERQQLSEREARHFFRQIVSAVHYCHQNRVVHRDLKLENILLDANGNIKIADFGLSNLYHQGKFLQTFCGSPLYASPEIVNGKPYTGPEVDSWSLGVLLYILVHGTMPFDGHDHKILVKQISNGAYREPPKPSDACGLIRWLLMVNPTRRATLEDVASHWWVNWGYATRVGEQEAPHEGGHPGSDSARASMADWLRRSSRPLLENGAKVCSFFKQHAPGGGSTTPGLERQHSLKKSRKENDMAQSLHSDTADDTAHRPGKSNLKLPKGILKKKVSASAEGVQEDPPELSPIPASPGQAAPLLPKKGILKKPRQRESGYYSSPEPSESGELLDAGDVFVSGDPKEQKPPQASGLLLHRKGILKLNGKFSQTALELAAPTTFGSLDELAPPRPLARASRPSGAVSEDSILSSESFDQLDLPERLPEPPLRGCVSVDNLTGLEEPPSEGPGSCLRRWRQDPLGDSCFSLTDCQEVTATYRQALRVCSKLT
Sequence of Histone deacetylase 8 (Q9BY41 whole entry, the tested form may be a part): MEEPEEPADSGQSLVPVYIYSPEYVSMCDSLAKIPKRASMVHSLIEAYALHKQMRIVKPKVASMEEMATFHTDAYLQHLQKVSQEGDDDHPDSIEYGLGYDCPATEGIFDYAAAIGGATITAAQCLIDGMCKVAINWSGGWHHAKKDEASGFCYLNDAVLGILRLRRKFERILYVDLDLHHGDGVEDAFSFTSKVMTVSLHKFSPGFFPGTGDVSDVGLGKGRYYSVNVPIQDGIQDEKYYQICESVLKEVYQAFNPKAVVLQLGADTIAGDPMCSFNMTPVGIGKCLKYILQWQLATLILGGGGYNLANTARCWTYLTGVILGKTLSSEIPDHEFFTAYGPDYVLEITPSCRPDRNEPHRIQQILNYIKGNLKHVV
Sequence of Histone deacetylase 4 (Homo sapiens) (P56524 whole entry, the tested form may be a part): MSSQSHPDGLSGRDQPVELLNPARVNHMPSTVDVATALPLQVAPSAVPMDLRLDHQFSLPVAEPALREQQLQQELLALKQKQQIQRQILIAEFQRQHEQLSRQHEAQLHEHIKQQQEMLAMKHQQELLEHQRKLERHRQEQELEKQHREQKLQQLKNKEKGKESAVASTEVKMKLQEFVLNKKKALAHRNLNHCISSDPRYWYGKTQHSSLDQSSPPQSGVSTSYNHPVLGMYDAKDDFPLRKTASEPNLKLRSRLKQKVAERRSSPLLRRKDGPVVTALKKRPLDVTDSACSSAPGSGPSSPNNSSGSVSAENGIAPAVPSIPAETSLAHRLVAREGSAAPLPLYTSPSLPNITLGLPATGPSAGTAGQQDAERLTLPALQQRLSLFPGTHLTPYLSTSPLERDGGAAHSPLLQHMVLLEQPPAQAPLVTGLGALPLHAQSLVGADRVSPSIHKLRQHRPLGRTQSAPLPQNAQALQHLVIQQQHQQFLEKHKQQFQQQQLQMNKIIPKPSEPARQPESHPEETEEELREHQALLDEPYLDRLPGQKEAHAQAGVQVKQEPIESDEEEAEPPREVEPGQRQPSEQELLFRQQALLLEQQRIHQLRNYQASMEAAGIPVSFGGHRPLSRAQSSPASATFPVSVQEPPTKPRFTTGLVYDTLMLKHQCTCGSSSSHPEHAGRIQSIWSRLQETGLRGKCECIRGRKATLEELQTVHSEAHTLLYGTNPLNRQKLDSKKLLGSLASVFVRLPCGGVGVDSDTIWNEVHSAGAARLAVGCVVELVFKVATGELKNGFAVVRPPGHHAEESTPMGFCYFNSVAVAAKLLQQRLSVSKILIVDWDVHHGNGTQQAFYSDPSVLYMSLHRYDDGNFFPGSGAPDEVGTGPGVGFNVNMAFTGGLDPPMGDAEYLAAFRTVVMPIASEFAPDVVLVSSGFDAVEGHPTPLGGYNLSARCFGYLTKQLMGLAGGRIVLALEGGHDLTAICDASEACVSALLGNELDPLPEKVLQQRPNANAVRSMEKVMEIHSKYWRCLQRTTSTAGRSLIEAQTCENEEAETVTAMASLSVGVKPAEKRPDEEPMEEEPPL
Sequence of Polyamine deacetylase HDAC10 (Q969S8 whole entry, the tested form may be a part): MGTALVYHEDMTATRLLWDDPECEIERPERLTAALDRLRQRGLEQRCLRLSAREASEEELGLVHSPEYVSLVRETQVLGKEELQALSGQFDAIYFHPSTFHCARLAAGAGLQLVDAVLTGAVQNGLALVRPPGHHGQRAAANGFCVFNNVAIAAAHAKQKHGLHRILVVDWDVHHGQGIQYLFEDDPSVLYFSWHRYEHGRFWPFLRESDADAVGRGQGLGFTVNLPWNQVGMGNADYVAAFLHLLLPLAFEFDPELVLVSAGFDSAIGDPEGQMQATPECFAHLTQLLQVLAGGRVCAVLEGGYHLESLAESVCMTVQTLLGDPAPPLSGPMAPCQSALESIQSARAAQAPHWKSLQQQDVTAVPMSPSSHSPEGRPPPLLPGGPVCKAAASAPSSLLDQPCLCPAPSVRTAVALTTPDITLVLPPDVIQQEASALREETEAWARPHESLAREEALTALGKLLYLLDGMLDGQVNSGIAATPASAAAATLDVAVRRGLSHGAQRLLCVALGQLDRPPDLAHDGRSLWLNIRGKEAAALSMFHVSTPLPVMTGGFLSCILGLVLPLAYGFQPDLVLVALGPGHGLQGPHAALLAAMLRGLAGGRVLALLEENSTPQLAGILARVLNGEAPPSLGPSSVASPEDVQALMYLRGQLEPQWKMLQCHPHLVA
Sequence of Receptor-type tyrosine-protein kinase FLT3 (Homo sapiens) (P36888 whole entry): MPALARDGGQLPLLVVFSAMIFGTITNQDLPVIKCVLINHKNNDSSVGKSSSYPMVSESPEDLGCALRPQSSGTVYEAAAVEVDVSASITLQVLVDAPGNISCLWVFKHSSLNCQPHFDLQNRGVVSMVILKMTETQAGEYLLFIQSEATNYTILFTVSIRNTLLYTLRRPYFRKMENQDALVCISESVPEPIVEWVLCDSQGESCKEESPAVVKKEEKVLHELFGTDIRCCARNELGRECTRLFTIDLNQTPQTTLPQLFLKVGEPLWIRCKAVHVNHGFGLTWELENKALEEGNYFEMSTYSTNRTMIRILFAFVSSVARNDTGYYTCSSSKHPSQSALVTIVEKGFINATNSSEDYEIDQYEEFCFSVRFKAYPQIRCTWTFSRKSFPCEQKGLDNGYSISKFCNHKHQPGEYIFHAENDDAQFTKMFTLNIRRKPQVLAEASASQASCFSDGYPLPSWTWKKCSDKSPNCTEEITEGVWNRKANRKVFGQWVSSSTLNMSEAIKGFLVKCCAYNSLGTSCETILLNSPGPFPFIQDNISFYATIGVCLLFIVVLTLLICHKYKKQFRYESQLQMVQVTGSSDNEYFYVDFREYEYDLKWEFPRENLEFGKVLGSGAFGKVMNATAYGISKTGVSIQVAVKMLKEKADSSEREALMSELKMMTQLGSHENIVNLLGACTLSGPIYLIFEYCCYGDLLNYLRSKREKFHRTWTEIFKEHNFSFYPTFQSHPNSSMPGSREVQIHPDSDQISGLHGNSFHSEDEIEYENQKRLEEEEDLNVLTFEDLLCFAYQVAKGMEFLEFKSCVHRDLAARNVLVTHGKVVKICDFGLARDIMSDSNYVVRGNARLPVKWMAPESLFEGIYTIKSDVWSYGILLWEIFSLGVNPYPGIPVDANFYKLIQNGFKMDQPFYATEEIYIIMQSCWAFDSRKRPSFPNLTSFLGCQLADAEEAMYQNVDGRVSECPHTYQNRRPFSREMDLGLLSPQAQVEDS

With `O=C(CCCCCCn1cc(-c2ncnc3[nH]ccc23)cn1)NO`, the clearance in series [1] was 95.1 mL/min/kg. The IC50 stood at 469 nM on Histone deacetylase 8; 1.4 nM in series [2]; 19 nM in series [9]; 790 nM in the series with MDA-MB-231; 470 nM with Jurkat; 2020 nM in the series with KMS-12-BM [10]. The values for the IC50 with KG-1, in the series with MV4-11 and in “cells” were 150 nM, 460 nM and 450 nM, respectively. Further, the Kd in series [3] worked out at 5 µM. The inhibition in series [4] is 27%; in [8], 23%. For the same compound, the Activity was 0% in series [5]; 3.3% in series [6]; 7.5% in series [7]; “Dose-dependent effect” in the series on KMS-12-BM [14]; “Dose-dependent effect” in the series with MOLM-14. Also, the AUC(0-inf) in series [11] stood at 175 ng·h/mL. Besides, the Tmax in [12] amounted to 4.98 min. In series [13], this compound registered a bioavailability of 1.4%.
